# Assays:
# Rattus norvegicus [1] = assay: Distribution of radioactivity in kidneys of Fischer 344 female rat after 2 min of intravenous administration; assay type: ADME, organism-based, Kidney; details: in vivo
# In short: (§1)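 Female Fischer 344 rats (10-12 weeks, 170-200 g) with food and water ad libitum. The 131I-labelled fatty acid was taken up in ethanol, added dropwise to stirred 6% BSA at 40 °C (final ethanol 10%), filtered, and injected into a lateral tail vein under ether. Rats were CO2-anaesthetised and killed; organs were excised, rinsed, blotted, weighed and Ge(Li)-counted. Results are mean (range) % injected dose/g.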
# Rattus norvegicus [2] = assay: Distribution of radioactivity in kidneys of Fischer 344 female rat after 30 min of intravenous administration; assay type: ADME, organism-based, Kidney; details: in vivo, 0.5 h
# Rattus norvegicus [3] = assay: Distribution of radioactivity in kidneys of Fischer 344 female rat after 4 days of intravenous administration; assay type: ADME, organism-based, Kidney; details: in vivo, 96 h; in short: as §1
# Rattus norvegicus [4] = assay: Distribution of radioactivity in kidneys of Fischer 344 female rat after 60 min of intravenous administration; assay type: ADME, organism-based, Kidney; details: in vivo, 1 h
# Rattus norvegicus [5] = assay: Distribution of radioactivity in kidneys of Fischer 344 female rat after 6 hr of intravenous administration; assay type: ADME, organism-based, Kidney; details: in vivo; in short: as §1
# Rattus norvegicus [6] = assay: Distribution of radioactivity in liver of Fischer 344 female rat after 10 min of intravenous administration; assay type: ADME, organism-based; details: in vivo; in short: as §1
# Rattus norvegicus [7] = assay: Distribution of radioactivity in blood of Fischer 344 female rat after 60 min of intravenous administration; assay type: ADME, organism-based; details: in vivo, 1 h
# Rattus norvegicus [8] = assay: Distribution of radioactivity in blood of Fischer 344 female rat after 6 hr of intravenous administration; assay type: ADME, organism-based; details: in vivo; in short: as §1
# Rattus norvegicus [9] = assay: Distribution of radioactivity in blood of Fischer 344 female rat after 7 days of intravenous administration; assay type: ADME, organism-based; details: in vivo, 168 h; in short: as §1
# Rattus norvegicus [10] = assay: Distribution of radioactivity in blood of Fischer 344 female rat after 2 hr of intravenous administration; assay type: ADME, organism-based; details: in vivo; in short: as §1
# Rattus norvegicus [11] = assay: Distribution of radioactivity in Thyroid of Fischer 344 female rat after 10 min of intravenous administration; assay type: ADME, organism-based; details: in vivo; in short: as §1
# Rattus norvegicus [12] = assay: Distribution of radioactivity in Thyroid of Fischer 344 female rat after 24 hr of intravenous administration; assay type: ADME, organism-based; details: in vivo; in short: as §1
# Rattus norvegicus [13] = assay: Distribution of radioactivity in Thyroid of Fischer 344 female rat after 2 hr of intravenous administration; assay type: ADME, organism-based; details: in vivo; in short: as §1
# Rattus norvegicus [14] = assay: Distribution of radioactivity in brain of Fischer 344 female rat after 10 min of intravenous administration; assay type: ADME, organism-based; details: in vivo; in short: as §1
# Rattus norvegicus [15] = assay: Distribution of radioactivity in brain of Fischer 344 female rat after 24 hr of intravenous administration; assay type: ADME, organism-based; details: in vivo; in short: as §1
# Rattus norvegicus [16] = assay: Distribution of radioactivity in brain of Fischer 344 female rat after 2 hr of intravenous administration; assay type: ADME, organism-based; details: in vivo; in short: as §1
# Rattus norvegicus [17] = assay: Distribution of radioactivity in brain of Fischer 344 female rat after 2 min of intravenous administration; assay type: ADME, organism-based; details: in vivo; in short: as §1
# Rattus norvegicus [18] = assay: Distribution of radioactivity in brain of Fischer 344 female rat after 30 min of intravenous administration; assay type: ADME, organism-based; details: in vivo, 0.5 h; in short: as §1
# Rattus norvegicus [19] = assay: Distribution of radioactivity in brain of Fischer 344 female rat after 4 days of intravenous administration; assay type: ADME, organism-based; details: in vivo, 96 h; in short: as §1
# Rattus norvegicus [20] = assay: Distribution of radioactivity in brain of Fischer 344 female rat after 60 min of intravenous administration; assay type: ADME, organism-based; details: in vivo, 1 h; in short: as §1
# Rattus norvegicus [21] = assay: Distribution of radioactivity in brain of Fischer 344 female rat after 6 hr of intravenous administration; assay type: ADME, organism-based; details: in vivo; in short: as §1
# Rattus norvegicus [22] = assay: Distribution of radioactivity in brain of Fischer 344 female rat after 7 days of intravenous administration; assay type: ADME, organism-based; details: in vivo, 168 h; in short: as §1
# Rattus norvegicus [23] = assay: Distribution of radioactivity in heart of Fischer 344 female rat after 10 min of intravenous administration; assay type: ADME, organism-based; details: in vivo; in short: as §1
# Rattus norvegicus [24] = assay: Distribution of radioactivity in heart of Fischer 344 female rat after 2 min of intravenous administration; assay type: ADME, organism-based; details: in vivo; in short: as §1
# Rattus norvegicus [25] = assay: Distribution of radioactivity in liver of Fischer 344 female rat after 24 hr of intravenous administration; assay type: ADME, organism-based; details: in vivo
# In short: (§2)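 Female Fischer 344 rats, 10-12 weeks old, 170-200 g, fed ad libitum. The 131I-labelled fatty acid was dissolved in absolute ethanol, added dropwise to stirred 6% bovine serum albumin at 40 °C (final ethanol 10%), filtered, and injected into a lateral tail vein under ether anaesthesia. Organs were excised, rinsed, blotted and weighed, then counted by Ge(Li) analyzer as percent injected dose/g.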
# Rattus norvegicus [26] = assay: Distribution of radioactivity in liver of Fischer 344 female rat after 2 hr of intravenous administration; assay type: ADME, organism-based; details: in vivo; in short: as §1
# Rattus norvegicus [27] = assay: Distribution of radioactivity in liver of Fischer 344 female rat after 2 min of intravenous administration; assay type: ADME, organism-based; details: in vivo; in short: as §2
# Rattus norvegicus [28] = assay: Distribution of radioactivity in liver of Fischer 344 female rat after 30 min of intravenous administration; assay type: ADME, organism-based; details: in vivo, 0.5 h
# In short: (§3)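 Female Fischer 344 rats, 10-12 weeks, 170-200 g, fed ad libitum. The labelled fatty acid was given in 6% bovine serum albumin via a lateral tail vein under ether anaesthesia. Rats were killed by CO2 anaesthesia and cervical fracture; organs were excised, rinsed, blotted, weighed and counted by Ge(Li) analyzer. Results are mean percent injected dose/g with range.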
# Rattus norvegicus [29] = assay: Distribution of radioactivity in liver of Fischer 344 female rat after 4 of days intravenous administration; assay type: ADME, organism-based; details: in vivo; in short: as §2
# Rattus norvegicus [30] = assay: Distribution of radioactivity in liver of Fischer 344 female rat after 60 min of intravenous administration; assay type: ADME, organism-based; details: in vivo, 1 h; in short: as §3
# Rattus norvegicus [31] = assay: Distribution of radioactivity in liver of Fischer 344 female rat after 6 hr of intravenous administration; assay type: ADME, organism-based; details: in vivo; in short: as §2
smiles,measurement,setting,value
O=C(O)CCCCCCCC[Te]CCCCCCCC[131I],Distribution of radioactivity,Rattus norvegicus [1],1.36 dose g-1
same,Distribution of radioactivity,Rattus norvegicus [2],0.8 dose g-1
same,Distribution of radioactivity,Rattus norvegicus [3],0.03 dose g-1
same,Distribution of radioactivity,Rattus norvegicus [4],0.68 dose g-1
same,Distribution of radioactivity,Rattus norvegicus [5],0.36 dose g-1
same,Distribution of radioactivity,Rattus norvegicus [6],3.23 dose g-1
same,Distribution of radioactivity,Rattus norvegicus [7],0.64 dose g-1
same,Distribution of radioactivity,Rattus norvegicus [8],0.44 dose g-1
same,Distribution of radioactivity,Rattus norvegicus [9],0.009 dose g-1
same,Distribution of radioactivity,Rattus norvegicus [10],0.61 dose g-1
same,Distribution of radioactivity,Rattus norvegicus [11],12.1 dose g-1
same,Distribution of radioactivity,Rattus norvegicus [12],475 dose g-1
same,Distribution of radioactivity,Rattus norvegicus [13],166 dose g-1
same,Distribution of radioactivity,Rattus norvegicus [14],0.11 dose g-1
same,Distribution of radioactivity,Rattus norvegicus [15],0.03 dose g-1
same,Distribution of radioactivity,Rattus norvegicus [16],0.04 dose g-1
same,Distribution of radioactivity,Rattus norvegicus [17],0.17 dose g-1
same,Distribution of radioactivity,Rattus norvegicus [18],0.06 dose g-1
same,Distribution of radioactivity,Rattus norvegicus [19],< 0.007 dose g-1
same,Distribution of radioactivity,Rattus norvegicus [20],0.05 dose g-1
same,Distribution of radioactivity,Rattus norvegicus [21],0.03 dose g-1
same,Distribution of radioactivity,Rattus norvegicus [22],< 0.002 dose g-1
same,Distribution of radioactivity,Rattus norvegicus [23],2.01 dose g-1
same,Distribution of radioactivity,Rattus norvegicus [24],2.39 dose g-1
same,Distribution of radioactivity,Rattus norvegicus [25],0.13 dose g-1
same,Distribution of radioactivity,Rattus norvegicus [26],1.02 dose g-1
same,Distribution of radioactivity,Rattus norvegicus [27],3.71 dose g-1
same,Distribution of radioactivity,Rattus norvegicus [28],1.75 dose g-1
same,Distribution of radioactivity,Rattus norvegicus [29],0.02 dose g-1
same,Distribution of radioactivity,Rattus norvegicus [30],1.16 dose g-1
same,Distribution of radioactivity,Rattus norvegicus [31],0.51 dose g-1

# From ChEMBL document CHEMBL1122064, “Synthesis and biological evaluation of 17-[131I]iodo-9-telluraheptadecanoic acid, a potential imaging agent” (J Med Chem, 1982)
